Blank lines part the entries; values can stand above or below the molecule they belong to.
Experiments:
[1] = test system: endogenous β-AR (HEK293 cells); assay: Single-cell FRET microscopy of isoprenaline-stimulated cAMP production; format: cell-based; settings: 3 nM isoprenaline, continuous
Method in brief: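 HEK293 cells co-transfected (Effectene) with receptor and Epac-SH187 cAMP FRET sensor; medium changed 16 h post-transfection, reseeded on PLL-coated coverslips, imaged 36–48 h post-transfection. One cell per coverslip, continuously perfused with FRET buffer (HEPES, pH 7.35) and/or ligand. FRET = corrected YFP/CFP ratio, normalized to baseline; cAMP rise lowers FRET. Traces averaged over eight cells from 3 days.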

[2] = molecular target: CmorAlstRC ΔN-term mutant (Carausius morosus)
[3] = molecular target: Carausius morosus allatostatin-C receptor with C-terminal EYFP (CmorAlstRC-EYFP) (Carausius morosus); assay: FRET or BRET
[4] = test system: β1 adrenergic receptor (β1AR); assay: Epac-S^H187 FRET cAMP production; format: cell-based; settings: HEK293, Epac-S^H187 sensor; at least three individual experiments
[5] = test system: α1A adrenergic receptor (α1AAR); assay: FRET-based Gαq activation, α1A adrenergic receptor; format: cell-based; settings: HEK293, 96-well
CXCR4 = assay: FRET-based Gαi2 activation, 96-well plate, CXCR4; format: cell-based; settings: HEK293, Gαi2 FRET sensor, ± SD, three to four independent plate reader experiments

Molecule: CC(C)NCC(O)c1ccc(O)c(O)c1 (centres unmarked) [Iso, isoprenaline]
- FRET response, cAMP production [1]: sharp decrease in FRET

- pEC50 of Gαi2 FRET sensor activation by DmelASTC, ΔN-term mutant, 96-well plates [2]: 8.47
Molecule: Drosophila melanogaster pGlu AST-C peptide (DmelASTC)

Molecule: human Gαi2-ECFP (from UniProt P04899 1-355) (natural protein)
- pEC50 of AST-C for the FRET change between CmorAlstRC-EYFP and Gαi2-ECFP [3]: 8.84
- tau of association (apparent, with 1 μM AST-C) [3]: 227 ms
- tau of dissociation (apparent, wash-off of 1 μM AST-C) [3]: 3.8 s

Molecule: NC[C@H](O)c1ccc(O)c(O)c1 [NE, Norepinephrine]
- change in FRET signal (cAMP production) [4]: decreased the FRET response (increased the cAMP level) in a NE concentration-dependent manner
- Gαq FRET sensor activation [5]: induced a concentration-dependent FRET decrease in the Gαq sensor

- pEC50, Gαi2 activation (CXCR4): 9.49 ± 0.1
Molecule: CXCL12: agonist of CXCR4, positive control for Gαi2 activation

— paper PMC7758886 (ACS Omega, 2020)
